The source of these data is ChEMBL document CHEMBL3856268 (J Med Chem, 2016).

Calls of active or inactive are those of the source. The rule behind the calls is not given here.

Data set [1] concerns the target T1, NAD-dependent protein deacetylase sirtuin-1 (Homo sapiens) (UniProt Q96EB6).
T1 sequence (whole entry): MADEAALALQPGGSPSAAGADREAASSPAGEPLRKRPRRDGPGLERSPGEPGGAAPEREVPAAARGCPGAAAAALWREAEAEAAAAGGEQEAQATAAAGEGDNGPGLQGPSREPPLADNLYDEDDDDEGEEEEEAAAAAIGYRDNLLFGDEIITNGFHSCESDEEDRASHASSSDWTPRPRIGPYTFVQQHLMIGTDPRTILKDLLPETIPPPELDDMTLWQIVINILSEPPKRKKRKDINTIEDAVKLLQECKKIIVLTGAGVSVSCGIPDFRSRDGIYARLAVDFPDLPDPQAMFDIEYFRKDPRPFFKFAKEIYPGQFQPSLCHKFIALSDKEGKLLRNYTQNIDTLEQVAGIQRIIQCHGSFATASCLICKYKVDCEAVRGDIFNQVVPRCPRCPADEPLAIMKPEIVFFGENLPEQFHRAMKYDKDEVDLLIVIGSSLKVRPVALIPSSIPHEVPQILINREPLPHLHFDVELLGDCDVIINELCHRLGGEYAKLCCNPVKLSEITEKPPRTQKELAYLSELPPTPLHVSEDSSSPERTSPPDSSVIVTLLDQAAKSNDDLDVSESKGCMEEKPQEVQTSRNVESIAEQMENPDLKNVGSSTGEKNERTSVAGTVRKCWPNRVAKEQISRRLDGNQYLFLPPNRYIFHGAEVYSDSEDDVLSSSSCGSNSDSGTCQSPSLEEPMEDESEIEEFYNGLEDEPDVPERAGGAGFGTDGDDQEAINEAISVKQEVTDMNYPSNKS
The data set can be described thus: Inhibition of 50 nM N-terminal His6-tagged recombinant human SIRT1 expressed in Escherichia coli at 100 uM using RHKK(Ac)W-NH2 as substrate after 30 mins by UV detection-based HPLC method. In a few lines: (§1)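 SIRT1 (Sigma stock ~6 μM, 10% glycerol, no BSA) freshly diluted in 50 mM Tris-HCl/Tris pH 8.0. Mixture: 200 μM NAD+, 100 μM RHKK(Ac)W-NH2, 1% DMSO, optional additive (Triton X-100 0.01% v:v; BSA 1 mg/mL). Reaction started by enzyme without preincubation, run at 37 °C with conversion kept at 1–10% (30 min at 50 nM, 1 h at 25 nM, 5–10 min at 250 nM). Read-out: C18 HPLC, UV 220 nm, percent conversion from peak areas.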

In data set [2] the target is T1, NAD-dependent protein deacetylase sirtuin-1 (Homo sapiens). The data set can be described thus: Activation of 50 nM N-terminal His6-tagged recombinant human SIRT1 expressed in Escherichia coli at 100 uM using RHKK(Ac)W-NH2 as substrate after 30 mins in presence of 0.01% TX-100 by UV detection-based HPLC method relative to control. In a few lines:
as §1

Data set [3] is described as follows: Drug aggregation in deuterated phosphate buffer assessed as diffusion coefficient at 1 mM by DOSY NMR method. It is filed as physicochemical. The settings on record: 1000 µM. In a few lines:
(§2)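 DOSY at 600 MHz in deuterated phosphate buffer (50 mM, pH 8.0), using stimulated echo with bipolar gradient pulses and spoil gradients. 32 F1 increments of 32 scans, relaxation delay 1 s, acquisition 0.68 s, Δ 50 ms, δ 2.2 ms, 8192 points, 6009 Hz width. Diffusion coefficients taken from residual resonances of the compound.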

A short description of data set [4]: Drug aggregation in deuterated phosphate buffer assessed as diffusion coefficient at 100 uM in presence of 1.5 uM bovine serum albumin by DOSY NMR method. It is filed as physicochemical. The essentials: as §2
A short description of data set [5]: Drug aggregation in deuterated phosphate buffer assessed as diffusion coefficient at 100 uM by DOSY NMR method. It is filed as physicochemical. The essentials: as §2
The target in data set [6] is T1, NAD-dependent protein deacetylase sirtuin-1 (Homo sapiens). As to the kind of experiment: Activation of 25 nM N-terminal His6-tagged recombinant human SIRT1 expressed in Escherichia coli at 100 uM using RHKK(Ac)W-NH2 as substrate after 1 hr in presence of 0.01% TX-100 by UV detection-based HPLC method.
Data set [7] shares this target. The data set can be described thus: Activation of 8 nM N-terminal His6-tagged recombinant human SIRT1 expressed in Escherichia coli at 100 uM using RHKK(Ac)W-NH2 as substrate in presence of 0.01% TX-100 by UV detection-based HPLC method relative to control. The essentials:
(§3)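 Same SIRT1 HPLC deacetylation assay: 50 mM Tris-HCl/Tris pH 8.0, 200 μM NAD+, 100 μM RHKK(Ac)W-NH2, 1% DMSO. Started by enzyme addition, 37 °C. Deacetylated product separated by C18 HPLC, detected at 220 nm, and conversion computed from peak areas.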

The target is the same in data set [8]. As to the kind of experiment: Activation of 25 nM N-terminal His6-tagged recombinant human SIRT1 expressed in Escherichia coli at 100 uM using RHKK(Ac)W-NH2 as substrate after 1 hr in presence of 0.01% Tween 20 by UV detection-based HPLC method. In a few lines:
as §3

Data set [9] shares this target. The data set can be described thus: Activation of 25 nM N-terminal His6-tagged recombinant human SIRT1 expressed in Escherichia coli at 100 uM using RHKK(Ac)W-NH2 as substrate after 1 hr in presence of 0.01% TX-100 by UV detection-based HPLC method relative to control. In a few lines: as §1
Data set [10] in a line: Drug aggregation in deuterated phosphate buffer assessed as diffusion coefficient at 100 uM in presence of 0.01% TX-100 by DOSY NMR method. It is filed as physicochemical. The essentials: as §2
Data set [11] is described as follows: Drug aggregation in deuterated phosphate buffer assessed as diffusion coefficient at 100 uM in presence of 0.001% TX-100 by DOSY NMR method. The data set is classed as physicochemical. In a few lines: as §2
Data set [12] addresses T1, NAD-dependent protein deacetylase sirtuin-1 (Homo sapiens). As to the kind of experiment: Inhibition of 25 nM N-terminal His6-tagged recombinant human SIRT1 expressed in Escherichia coli at 100 uM using RHKK(Ac)W-NH2 as substrate after 1 hr by UV detection-based HPLC method relative to control. The essentials:
as §1

Data set [13] shares this target. As to the kind of experiment: Inhibition of 8 nM N-terminal His6-tagged recombinant human SIRT1 expressed in Escherichia coli assessed as remaining activity at 100 uM using RHKK(Ac)W-NH2 as substrate by UV detection-based HPLC method relative to control. In a few lines: as §3
Data set [14] has the same target. The data set can be described thus: Activation of 50 nM N-terminal His6-tagged recombinant human SIRT1 expressed in Escherichia coli at low micromolar concentration using RHKK(Ac)W-NH2 as substrate after 30 mins in presence of 0.01% TX-100 by UV detection-based HPLC method relative to control. In a few lines:
as §1

Data set [15] has the same target. As to the kind of experiment: Binding affinity to 25 to 100 nM N-terminal His6-tagged recombinant human SIRT1 expressed in Escherichia coli at 100 uM by 1H NMR method.
Data set [16] has the same target. The settings on record: 1 uM.
Data set [17] has the same target. The settings on record: 1 uM. The source holds these as a separate data set.
For data set [18] the target is unchanged. The settings on record: 1 uM. This is another data set of the same source.
Data set [19] deals with T2, NAD-dependent protein deacetylase sirtuin-2 (Homo sapiens, UniProt Q8IXJ6).
T2 sequence (Q8IXJ6 whole entry): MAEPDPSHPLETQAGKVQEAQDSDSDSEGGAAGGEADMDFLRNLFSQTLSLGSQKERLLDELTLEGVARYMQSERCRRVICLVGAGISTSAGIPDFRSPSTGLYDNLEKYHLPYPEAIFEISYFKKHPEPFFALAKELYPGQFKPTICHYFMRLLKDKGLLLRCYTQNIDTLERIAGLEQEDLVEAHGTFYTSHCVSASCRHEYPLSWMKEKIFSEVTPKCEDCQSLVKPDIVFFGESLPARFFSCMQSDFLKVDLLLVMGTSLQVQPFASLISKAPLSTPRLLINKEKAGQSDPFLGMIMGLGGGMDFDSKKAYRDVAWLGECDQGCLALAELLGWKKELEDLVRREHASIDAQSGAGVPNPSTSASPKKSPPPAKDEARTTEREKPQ
The data set can be described thus: Inhibition of human recombinant GST-fused SIRT2 expressed in Escherichia coli DH5-alpha using [3H]acetic acid labeled MPSDKTIGG as substrate after overnight incubation by liquid scintillation counting method.

Data set [20] has as its target T3, NAD-dependent protein deacetylase sirtuin-1 (Homo sapiens, UniProt Q96EB6).
T3 sequence (Q96EB6 whole entry): T1 sequence (whole entry)
The data set can be described thus: Inhibition of human recombinant GST-fused SIRT1 expressed in Escherichia coli DH5-alpha using [3H]acetic acid labeled MPSDKTIGG as substrate after overnight incubation by liquid scintillation counting method.

As a reminder, the inhibition is the relative decrease from the control value, in per cent. In the case of `CC(C)=CCC[C@]1(C)[C@@H](CC=C(C)C)C[C@]2(CC=C(C)C)C(=O)C(CC=C(C)C)=C(O)[C@@]1(C(=O)C(C)C)C2=O`, the inhibition result in data set [1] is “Active”. Further, the outcome in [2] was Active.
On to `CC(C)=CCC[C@]1(C)[C@@H](CC=C(C)C)C[C@]2(CC=C(C)C)C(=O)[C@@]1(CC=C(C)C)C(=O)C(C(=O)c1ccc(O)c(O)c1)=C2O` [GUTTIFERONE A], for which, in data set [1], the inhibition result is “Active”. Moreover, the D in [3] turned out to be 2.246 ×10⁻¹⁰ m2/s; in data set [4], 1.61 ×10⁻¹⁰ m2/s; in data set [5], 2.706 ×10⁻¹⁰ m2/s; in data set [10], 1.808 ×10⁻¹⁰ m2/s; in data set [11], 2.298 ×10⁻¹⁰ m2/s. The fold change (FC) in data set [2] and in data set [9] was 2 each time. Moreover, the outcome in data set [6], in [8], in data set [14] and in data set [15] was Active. The Activity is 158% in data set [7] and 1% in data set [13]. In data set [12], the inhibition came to 90%.
For `CC(C)=CCC[C@]1(C)[C@@H](CC=C(C)C)C[C@@]2(CC=C(C)C)C(=O)[C@]1(C(=O)C(C)C)C(=O)C(CC=C(C)C)=C2OCC(=O)O`, the inhibition result in data set [1] is “Active”. Moreover, the outcome in [2] and in data set [9] was Active.
On to `CC1=CCC(C(=O)/N=C2\CC=C(S(=O)(=O)O)c3cc(S(=O)(=O)O)cc(S(=O)(=O)O)c32)=C/C1=N/C(=O)C1=CC=C/C(=N\C(=O)/N=C2\C=CC=C(C(=O)/N=C3/CC(C(=O)/N=C4\CC=C(S(=O)(=O)O)c5cc(S(=O)(=O)O)cc(S(=O)(=O)O)c54)=CC=C3C)C2)C1`, for which the inhibition entry in [16], in [17] and in data set [18] was “Active” each time.
For orientation: IC50 means the point on the concentration scale where inhibition reaches its midpoint. On to `CC(C)=CCC/C(C)=C/C[C@@H]1C[C@]2(CC=C(C)C)C(=O)[C@@](CC=C(C)C)(C(=O)C(C(=O)c3ccc(O)c(O)c3)=C2O)[C@@]1(C)CCC=C(C)C` [OBLONGIFOLIN C], for which the concentration for half-maximal inhibition (IC50) in data set [19] stood at 22 µM; in data set [20], 9 µM.
